Results as given in ChEMBL document CHEMBL4400525, “Toward a treatment of diabesity: In vitro and in vivo evaluation of uncharged bromophenol derivatives as a new series of PTP1B inhibitors” (Eur J Med Chem, 2019).
Calls of active or inactive are those of the source. The rule behind the calls is not given here.

How the values were obtained:
Homo sapiens [1] = species on record: Homo sapiens; assay: Selectivity ratio of IC50 for LAR (unknown origin) to IC50 for GST-fused PTP1B catalytic domain (1 to 321 residues) (unknown origin) expressed in Escherichia coli
[2] = Sub-acute toxicity in Kunming mouse assessed as visual toxic effect at 1000 mg/kg, po administered once daily for 14 days measured during compound dosing; format: organism-based; details: in vivo, 336 h
Homo sapiens [3] = species on record: Homo sapiens; assay: Selectivity ratio of IC50 for PTP1B A27S mutant (unknown origin) to IC50 for PTP1B (unknown origin)
[4] = Volume of distribution at steady state in specific pathogen free Sprague-Dawley rat at 2 mg/kg, iv or 10 mg/kg, po by LC-MS/MS analysis; format: ADME, organism-based; details: in vivo, read-out: Vdss
Mus musculus [5] = assay: Antidiabetic activity in BKS db mouse assessed as blood glucose level at 100 mg/kg, po administered once daily for 5 weeks measured post last dose by glucometry (reference value: 28 mM); format: functional
[6] = Sub-acute toxicity in Kunming mouse assessed as effect on food intake at 1000 mg/kg, po administered once daily for 14 days measured during compound dosing; format: organism-based; details: in vivo, 336 h
In short: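 Mice were dosed orally with 1000 mg/kg body wt per day for 14 days alongside a vehicle-dosed group. Water intake, food intake and body weight were tracked over the dosing period and reported as mean ± SEM, n = 10.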

Mus musculus [7] = assay: Antiobesity activity in BKS db mouse assessed as decrease in body weight at 100 mg/kg, po administered once daily for 5 weeks relative to control; format: functional; set-up: scale not given: the % may be the effect or the level left
In short: (§1)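 Diabetic BKS db mice, n = 8 per group, were given 100 mg/kg/day orally for five weeks. Vehicle- and metformin-treated db mice and vehicle-treated BKS mice served as controls. Food intake, water intake and body weight were followed weekly, and abdominal fat pads were weighed at the end. Values are mean ± SEM.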

Mus musculus [8] = assay: Antidiabetic activity in BKS db mouse assessed as improvement in insulin sensitivity by measuring decrease in glucose AUC at 100 mg/kg, po administered once daily for 2 weeks followed by insulin challenge and measured up to 120 mins by ITT; format: functional, organism-based
In short: (§2)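 In week 2 of treatment at 100 mg/kg/day p.o., an insulin tolerance test was run in db mice (n = 8) with 0.75 U/kg insulin. Blood glucose was followed over time and the area under the curve was calculated. Values are mean ± SEM.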

[9] = Sub-acute toxicity in Kunming mouse assessed as effect on kidney size at 1000 mg/kg, po administered once daily for 14 days measured 24 hrs post last dose by gomori staining based histological analysis; format: organism-based; details: in vivo
In short: (§3)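 After 14 days of oral dosing at 1000 mg/kg body wt per day, with vehicle-treated controls, liver, heart, kidney and lung sections were Gomori-stained. Sections were examined for histological structure and cell size.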

[10] = molecular target: T1, Tyrosine-protein phosphatase non-receptor type 1 (Homo sapiens, UniProt P18031); assay: Inhibition of GST-fused PTP1B catalytic domain (1 to 321 residues) (unknown origin) expressed in Escherichia coli using pNPP as substrate measured after 30 mins by spectrophotometric method
T1 sequence (P18031 whole entry): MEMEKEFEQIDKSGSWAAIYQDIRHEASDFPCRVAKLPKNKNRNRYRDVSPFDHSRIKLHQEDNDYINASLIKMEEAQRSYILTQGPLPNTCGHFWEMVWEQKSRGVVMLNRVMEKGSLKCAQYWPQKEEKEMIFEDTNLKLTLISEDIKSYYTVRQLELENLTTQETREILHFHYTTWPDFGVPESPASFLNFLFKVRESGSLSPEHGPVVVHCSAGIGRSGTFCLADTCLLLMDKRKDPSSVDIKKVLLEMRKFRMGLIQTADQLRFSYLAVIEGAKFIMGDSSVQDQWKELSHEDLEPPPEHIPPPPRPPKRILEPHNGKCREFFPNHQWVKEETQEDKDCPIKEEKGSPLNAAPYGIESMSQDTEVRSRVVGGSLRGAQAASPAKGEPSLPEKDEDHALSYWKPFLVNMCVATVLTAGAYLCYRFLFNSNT

Mus musculus [11] = assay: Antiobesity activity in BKS db mouse assessed as decrease in abdominal fat weight at 100 mg/kg, po administered once daily for 5 weeks; format: functional, organism-based; in short: as §1
[12] = Sub-acute toxicity in Kunming mouse assessed as mortality at 1000 mg/kg, po administered once daily for 14 days measured during compound dosing; format: organism-based; details: in vivo, 336 h
Mus musculus [13] = assay: Antidiabetic activity in BKS db mouse assessed as improvement in insulin sensitivity at 100 mg/kg, po administered once daily for 2 weeks followed by insulin challenge and measured up to 120 mins by ITT; format: functional, organism-based; in short: as §2
[14] = Acute toxicity in Kunming mouse assessed as change in body weight at 500 to 2000 mg/kg, po administered as single dose measured for 1 week; format: organism-based; details: in vivo, 168 h
[15] = Tmax in specific pathogen free Sprague-Dawley rat at 10 mg/kg, po by LC-MS/MS analysis; format: ADME, organism-based; details: in vivo
[16] = Sub-acute toxicity in Kunming mouse assessed as effect on liver size at 1000 mg/kg, po administered once daily for 14 days measured 24 hrs post last dose by gomori staining based histological analysis; format: organism-based; details: in vivo; in short: as §3
Homo sapiens [17] = species on record: Homo sapiens; assay: Selectivity ratio of IC50 for SHP1 (unknown origin) to IC50 for GST-fused PTP1B catalytic domain (1 to 321 residues) (unknown origin) expressed in Escherichia coli
[18] = Sub-acute toxicity in Kunming mouse assessed as structural changes in liver at 1000 mg/kg, po administered once daily for 14 days measured 24 hrs post last dose by gomori staining based histological analysis; format: organism-based; details: in vivo; in short: as §3
[19] = molecular target: T2, Tyrosine-protein phosphatase non-receptor type 1 (Homo sapiens) (UniProt P18031); assay: (§4) Binding affinity to human PTP1B (1 to 321 residues) by surface plasmon resonance analysis
T2 sequence (whole entry): T1 sequence (P18031 whole entry)
In short: (§5)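 PTP1B was immobilized on an SPR chip and the ligand was injected at 6.25, 3.125, 1.562, 0.781 and 0.390 µM. The sensorgrams were curve-fitted to obtain ka and kd, and KD was calculated from these.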

[20] = molecular target: T1, Tyrosine-protein phosphatase non-receptor type 1; assay: as §4; in short: as §5
[21] = molecular target: Receptor-type tyrosine-protein phosphatase F (Homo sapiens, UniProt P10586); assay: Inhibition of LAR (unknown origin)
Receptor-type tyrosine-protein phosphatase F, sequence (P10586 whole entry): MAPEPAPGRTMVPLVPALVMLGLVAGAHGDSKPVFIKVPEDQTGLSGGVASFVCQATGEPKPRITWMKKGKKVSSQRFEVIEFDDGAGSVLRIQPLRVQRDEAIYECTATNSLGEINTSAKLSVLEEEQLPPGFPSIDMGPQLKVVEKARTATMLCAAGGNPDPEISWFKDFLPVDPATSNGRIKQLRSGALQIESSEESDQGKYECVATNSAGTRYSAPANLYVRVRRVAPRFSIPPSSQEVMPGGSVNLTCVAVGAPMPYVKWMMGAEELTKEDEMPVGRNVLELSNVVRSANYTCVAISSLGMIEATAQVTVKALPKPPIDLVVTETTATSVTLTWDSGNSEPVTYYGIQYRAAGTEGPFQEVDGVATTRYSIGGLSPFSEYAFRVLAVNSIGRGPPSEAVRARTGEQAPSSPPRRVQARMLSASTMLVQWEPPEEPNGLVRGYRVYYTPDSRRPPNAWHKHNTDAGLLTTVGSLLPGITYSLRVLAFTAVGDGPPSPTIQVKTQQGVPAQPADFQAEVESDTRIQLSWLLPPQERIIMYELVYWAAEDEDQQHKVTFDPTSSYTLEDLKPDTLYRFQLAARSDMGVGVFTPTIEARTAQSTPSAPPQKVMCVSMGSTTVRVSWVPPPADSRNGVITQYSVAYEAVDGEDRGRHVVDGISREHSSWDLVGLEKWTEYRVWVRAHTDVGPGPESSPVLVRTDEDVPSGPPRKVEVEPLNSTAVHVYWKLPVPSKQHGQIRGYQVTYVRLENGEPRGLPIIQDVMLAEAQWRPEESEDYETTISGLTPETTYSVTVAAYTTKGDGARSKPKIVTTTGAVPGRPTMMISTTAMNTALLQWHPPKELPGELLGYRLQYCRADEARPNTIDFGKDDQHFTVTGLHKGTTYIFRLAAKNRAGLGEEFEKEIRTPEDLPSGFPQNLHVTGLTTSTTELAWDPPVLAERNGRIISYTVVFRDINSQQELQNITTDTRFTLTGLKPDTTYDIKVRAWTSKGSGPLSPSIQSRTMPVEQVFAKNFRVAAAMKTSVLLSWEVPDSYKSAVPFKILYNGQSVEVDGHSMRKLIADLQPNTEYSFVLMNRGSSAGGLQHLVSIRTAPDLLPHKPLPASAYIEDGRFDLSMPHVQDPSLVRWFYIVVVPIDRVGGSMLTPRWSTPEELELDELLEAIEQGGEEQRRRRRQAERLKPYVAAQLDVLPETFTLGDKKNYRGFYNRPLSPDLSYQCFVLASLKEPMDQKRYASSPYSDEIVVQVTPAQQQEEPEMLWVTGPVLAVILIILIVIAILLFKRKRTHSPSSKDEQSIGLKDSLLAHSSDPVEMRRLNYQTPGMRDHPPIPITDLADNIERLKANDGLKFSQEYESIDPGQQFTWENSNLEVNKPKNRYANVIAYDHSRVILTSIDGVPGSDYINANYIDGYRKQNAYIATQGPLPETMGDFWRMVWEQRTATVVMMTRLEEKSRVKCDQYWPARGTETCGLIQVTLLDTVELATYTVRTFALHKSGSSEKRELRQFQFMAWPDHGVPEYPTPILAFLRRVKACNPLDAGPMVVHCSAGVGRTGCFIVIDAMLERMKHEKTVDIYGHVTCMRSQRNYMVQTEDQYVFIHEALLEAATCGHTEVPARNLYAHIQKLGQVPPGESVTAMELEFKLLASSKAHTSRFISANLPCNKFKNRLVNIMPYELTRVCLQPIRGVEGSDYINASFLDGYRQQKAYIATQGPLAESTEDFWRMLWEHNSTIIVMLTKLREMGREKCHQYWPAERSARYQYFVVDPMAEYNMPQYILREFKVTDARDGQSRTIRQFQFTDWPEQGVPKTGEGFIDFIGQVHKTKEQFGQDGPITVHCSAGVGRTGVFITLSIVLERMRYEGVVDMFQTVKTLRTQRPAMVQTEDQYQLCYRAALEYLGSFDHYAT

[22] = Sub-acute toxicity in Kunming mouse assessed as structural changes in kidneys at 1000 mg/kg, po administered once daily for 14 days measured 24 hrs post last dose by gomori staining based histological analysis; format: organism-based; details: in vivo; in short: as §3
[23] = Oral bioavailability in specific pathogen free Sprague-Dawley rat at 10 mg/kg by LC-MS/MS analysis; format: ADME, organism-based; details: in vivo
[24] = Sub-acute toxicity in Kunming mouse assessed as structural changes in heart at 1000 mg/kg, po administered once daily for 14 days measured 24 hrs post last dose by gomori staining based histological analysis; format: organism-based; details: in vivo; in short: as §3
[25] = Sub-acute toxicity in Kunming mouse assessed as effect on heart size at 1000 mg/kg, po administered once daily for 14 days measured 24 hrs post last dose by gomori staining based histological analysis; format: organism-based; details: in vivo; in short: as §3
Mus musculus [26] = assay: Antiobesity activity in BKS db mouse assessed as decrease in food intake at 100 mg/kg, po administered once daily for 5 weeks; format: functional, organism-based; in short: as §1
[27] = Sub-acute toxicity in Kunming mouse assessed as behavioral changes at 1000 mg/kg, po administered once daily for 14 days measured during compound dosing; format: organism-based; details: in vivo, 336 h

## CCOc1ccc(Oc2ccc(-c3cnc(-c4cc(O)c(O)c(Br)c4Br)o3)cc2)cc1
Homo sapiens [1]
  Ratio IC50: 20 to 200
[2]
  Activity: Non-Toxic
Homo sapiens [3]
  Ratio IC50: 6 to 9
[4]
  Vd: 4.25 L/kg
Mus musculus [5]
  Activity: 18 mM
[6]
  Activity: Toxic
Mus musculus [7]
  Activity: 15%
Mus musculus [8]
  Activity: Active
[9]
  Activity: Non-Toxic
[10]
  IC50: 190 nM
Mus musculus [11]
  Activity: Active
[12]
  Activity: Non-Toxic
Mus musculus [13]
  Activity: Active
[14]
  Activity: Non-Toxic
[15]
  Tmax: 30 min
[16]
  Activity: Non-Toxic
Homo sapiens [17]
  Ratio IC50: 20 to 200
[18]
  Activity: Non-Toxic
[19]
  Activity: Dose-dependent effect
[20]
  Kd: 2240 nM
[21]
  IC50: > 36800 nM
[22]
  Activity: Non-Toxic
[23]
  bioavailability: 8.31%
[24]
  Activity: Non-Toxic
[25]
  Activity: Non-Toxic
Mus musculus [26]
  Activity: Active
[27]
  Activity: Non-Toxic
